What was measured:
HeLa [1] = assay: Antiproliferative activity against human HeLa cells assessed as cell survival ratio at 0.5 uM treated 1 hr before 2Gy ionizing radiation measured after 6 to 8 days by DMR clonogenic assay; type: functional
Procedure, shortened: (§1)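 HeLa cells seeded in 6-well dishes, incubated overnight at 37 °C/5% CO2, pre-treated 1 h with vehicle or inhibitor (0.1 or 0.5 μM), then given 2 Gy X-ray IR and held overnight. Medium then replaced without compound and culture continued 6-8 days. Colonies Giemsa-stained and counted automatically. DMR = % survival (vehicle, 2 Gy) / % survival (compound, 2 Gy).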

[2] = target: T1, DNA-dependent protein kinase catalytic subunit (Homo sapiens, UniProt P78527); assay: Inhibition of human DNA-PK using GST-tagged p53N66 as substrate after 1 hr by ELISA-based chemiluminiscence assay
T1 sequence (P78527 whole entry): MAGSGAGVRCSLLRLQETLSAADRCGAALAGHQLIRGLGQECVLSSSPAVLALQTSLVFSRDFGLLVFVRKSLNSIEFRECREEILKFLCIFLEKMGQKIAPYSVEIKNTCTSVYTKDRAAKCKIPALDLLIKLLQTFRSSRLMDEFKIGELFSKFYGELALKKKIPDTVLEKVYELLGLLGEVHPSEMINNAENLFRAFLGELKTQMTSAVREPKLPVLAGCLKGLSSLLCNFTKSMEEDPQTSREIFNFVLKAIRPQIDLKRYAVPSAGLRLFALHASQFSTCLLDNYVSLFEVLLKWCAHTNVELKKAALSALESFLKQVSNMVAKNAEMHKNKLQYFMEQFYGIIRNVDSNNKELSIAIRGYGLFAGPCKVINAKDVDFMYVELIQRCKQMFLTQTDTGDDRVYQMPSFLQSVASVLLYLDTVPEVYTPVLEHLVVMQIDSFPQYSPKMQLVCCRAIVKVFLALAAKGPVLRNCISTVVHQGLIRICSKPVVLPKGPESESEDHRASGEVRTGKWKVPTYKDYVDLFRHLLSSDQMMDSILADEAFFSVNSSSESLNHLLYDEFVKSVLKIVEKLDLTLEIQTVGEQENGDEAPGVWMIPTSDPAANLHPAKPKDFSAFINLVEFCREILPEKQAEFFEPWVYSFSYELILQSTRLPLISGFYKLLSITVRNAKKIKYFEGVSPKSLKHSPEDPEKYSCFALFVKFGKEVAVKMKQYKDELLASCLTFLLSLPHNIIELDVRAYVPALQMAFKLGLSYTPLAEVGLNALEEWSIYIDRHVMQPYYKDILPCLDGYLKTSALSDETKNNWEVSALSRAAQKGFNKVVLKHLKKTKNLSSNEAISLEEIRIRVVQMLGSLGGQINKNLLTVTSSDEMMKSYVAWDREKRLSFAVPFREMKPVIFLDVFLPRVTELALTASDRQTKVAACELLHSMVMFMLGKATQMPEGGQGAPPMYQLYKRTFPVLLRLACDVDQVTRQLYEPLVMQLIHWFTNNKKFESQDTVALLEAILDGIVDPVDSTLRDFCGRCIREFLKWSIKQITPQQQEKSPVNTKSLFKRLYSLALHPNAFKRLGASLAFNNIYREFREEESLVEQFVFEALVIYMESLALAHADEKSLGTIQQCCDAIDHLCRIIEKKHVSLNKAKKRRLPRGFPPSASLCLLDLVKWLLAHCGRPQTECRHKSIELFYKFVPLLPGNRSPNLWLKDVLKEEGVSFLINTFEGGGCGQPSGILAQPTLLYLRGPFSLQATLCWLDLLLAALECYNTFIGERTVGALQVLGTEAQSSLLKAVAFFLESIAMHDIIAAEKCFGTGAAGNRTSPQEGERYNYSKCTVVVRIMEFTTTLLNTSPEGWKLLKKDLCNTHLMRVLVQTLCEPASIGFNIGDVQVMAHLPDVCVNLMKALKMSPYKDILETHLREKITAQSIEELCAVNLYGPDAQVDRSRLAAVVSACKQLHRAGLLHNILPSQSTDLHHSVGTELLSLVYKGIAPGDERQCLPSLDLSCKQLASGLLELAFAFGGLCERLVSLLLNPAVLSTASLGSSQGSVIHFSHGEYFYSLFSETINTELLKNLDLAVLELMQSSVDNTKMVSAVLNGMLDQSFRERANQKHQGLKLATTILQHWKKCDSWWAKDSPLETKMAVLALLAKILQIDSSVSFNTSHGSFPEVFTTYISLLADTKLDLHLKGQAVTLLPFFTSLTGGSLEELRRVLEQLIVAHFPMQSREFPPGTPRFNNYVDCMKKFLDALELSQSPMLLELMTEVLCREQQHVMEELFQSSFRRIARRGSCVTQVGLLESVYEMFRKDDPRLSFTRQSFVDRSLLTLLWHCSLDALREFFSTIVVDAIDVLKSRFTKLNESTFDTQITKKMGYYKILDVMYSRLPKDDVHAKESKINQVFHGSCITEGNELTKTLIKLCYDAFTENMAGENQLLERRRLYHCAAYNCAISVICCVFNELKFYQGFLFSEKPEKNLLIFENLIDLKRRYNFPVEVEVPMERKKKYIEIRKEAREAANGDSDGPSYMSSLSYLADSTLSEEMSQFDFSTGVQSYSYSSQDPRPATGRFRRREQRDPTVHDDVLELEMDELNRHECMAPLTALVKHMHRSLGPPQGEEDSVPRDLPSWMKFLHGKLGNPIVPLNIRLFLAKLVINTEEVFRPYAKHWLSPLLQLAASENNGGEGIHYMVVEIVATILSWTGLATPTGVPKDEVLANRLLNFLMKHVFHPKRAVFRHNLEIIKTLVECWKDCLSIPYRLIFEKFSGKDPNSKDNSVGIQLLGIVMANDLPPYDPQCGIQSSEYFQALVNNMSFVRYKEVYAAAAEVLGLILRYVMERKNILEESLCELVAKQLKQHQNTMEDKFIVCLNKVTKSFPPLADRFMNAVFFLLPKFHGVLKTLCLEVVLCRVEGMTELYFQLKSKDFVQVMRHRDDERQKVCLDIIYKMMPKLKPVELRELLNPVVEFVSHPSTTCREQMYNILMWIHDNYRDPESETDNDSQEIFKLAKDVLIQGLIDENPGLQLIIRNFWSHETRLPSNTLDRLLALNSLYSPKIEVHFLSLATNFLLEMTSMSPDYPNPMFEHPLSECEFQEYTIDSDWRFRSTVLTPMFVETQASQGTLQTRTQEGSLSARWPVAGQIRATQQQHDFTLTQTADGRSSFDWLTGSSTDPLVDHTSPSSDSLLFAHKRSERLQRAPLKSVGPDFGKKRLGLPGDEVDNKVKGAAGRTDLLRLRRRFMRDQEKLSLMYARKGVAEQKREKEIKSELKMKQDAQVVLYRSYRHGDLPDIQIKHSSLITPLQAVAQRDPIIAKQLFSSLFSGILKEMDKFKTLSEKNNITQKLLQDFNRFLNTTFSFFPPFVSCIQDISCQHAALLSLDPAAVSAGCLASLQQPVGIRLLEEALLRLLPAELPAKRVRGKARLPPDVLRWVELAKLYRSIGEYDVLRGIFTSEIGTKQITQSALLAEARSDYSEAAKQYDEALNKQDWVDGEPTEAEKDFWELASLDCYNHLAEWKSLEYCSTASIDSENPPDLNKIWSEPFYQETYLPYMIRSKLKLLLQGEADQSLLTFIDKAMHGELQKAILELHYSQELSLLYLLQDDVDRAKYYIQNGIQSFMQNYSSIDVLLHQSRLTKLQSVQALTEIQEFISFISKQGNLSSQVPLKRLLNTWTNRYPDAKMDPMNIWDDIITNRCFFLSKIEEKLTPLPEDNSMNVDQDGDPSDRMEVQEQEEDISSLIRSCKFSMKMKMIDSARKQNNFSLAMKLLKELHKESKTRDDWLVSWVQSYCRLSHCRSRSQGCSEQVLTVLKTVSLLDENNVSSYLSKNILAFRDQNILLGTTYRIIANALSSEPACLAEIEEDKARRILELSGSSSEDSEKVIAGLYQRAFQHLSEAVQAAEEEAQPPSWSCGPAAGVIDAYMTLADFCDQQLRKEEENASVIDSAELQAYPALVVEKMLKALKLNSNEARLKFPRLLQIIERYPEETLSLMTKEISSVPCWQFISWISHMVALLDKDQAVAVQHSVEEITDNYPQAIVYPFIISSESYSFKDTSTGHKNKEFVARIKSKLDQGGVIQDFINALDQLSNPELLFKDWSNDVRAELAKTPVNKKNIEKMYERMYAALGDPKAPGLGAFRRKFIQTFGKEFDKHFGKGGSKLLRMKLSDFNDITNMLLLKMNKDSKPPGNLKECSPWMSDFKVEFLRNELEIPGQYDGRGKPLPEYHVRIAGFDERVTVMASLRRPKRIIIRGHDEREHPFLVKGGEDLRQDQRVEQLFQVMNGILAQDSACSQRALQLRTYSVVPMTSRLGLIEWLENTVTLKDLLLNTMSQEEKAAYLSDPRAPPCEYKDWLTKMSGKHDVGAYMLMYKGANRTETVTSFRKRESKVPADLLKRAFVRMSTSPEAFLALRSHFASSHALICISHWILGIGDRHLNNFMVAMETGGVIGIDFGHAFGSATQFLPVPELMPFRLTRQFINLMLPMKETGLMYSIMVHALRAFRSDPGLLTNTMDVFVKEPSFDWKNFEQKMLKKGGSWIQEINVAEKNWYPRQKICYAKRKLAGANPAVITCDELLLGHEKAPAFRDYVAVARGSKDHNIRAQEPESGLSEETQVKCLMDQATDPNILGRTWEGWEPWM

HeLa [3] = assay: Antiproliferative activity against human HeLa cells assessed as cell survival ratio at 0.1 uM treated 1 hr before 2Gy ionizing radiation measured after 6 to 8 days by DMR clonogenic assay; type: functional; procedure, shortened: as §1
[4] = target: T1, DNA-dependent protein kinase catalytic subunit; assay: Inhibition of DNA-PK autophosphorylation at S2056 in human HeLa cells; type: cell-based
[5] = Fraction unbound in human Plasma; type: ADME, cell-free
[6] = target: Serine/threonine-protein kinase ATR (Homo sapiens, UniProt Q13535); assay: Inhibition of ATR (unknown origin)
[7] = target: Serine-protein kinase ATM (Homo sapiens, UniProt Q13315); assay: Inhibition of ATM (unknown origin)
[8] = target: Serine/threonine-protein kinase mTOR (Homo sapiens, UniProt P42345); assay: Inhibition of mTOR (unknown origin)
[9] = target: T2, Phosphatidylinositol 4,5-bisphosphate 3-kinase catalytic subunit delta isoform (Homo sapiens, UniProt O00329); assay: Inhibition of PI-3K delta (unknown origin)
T2 sequence (O00329 whole entry): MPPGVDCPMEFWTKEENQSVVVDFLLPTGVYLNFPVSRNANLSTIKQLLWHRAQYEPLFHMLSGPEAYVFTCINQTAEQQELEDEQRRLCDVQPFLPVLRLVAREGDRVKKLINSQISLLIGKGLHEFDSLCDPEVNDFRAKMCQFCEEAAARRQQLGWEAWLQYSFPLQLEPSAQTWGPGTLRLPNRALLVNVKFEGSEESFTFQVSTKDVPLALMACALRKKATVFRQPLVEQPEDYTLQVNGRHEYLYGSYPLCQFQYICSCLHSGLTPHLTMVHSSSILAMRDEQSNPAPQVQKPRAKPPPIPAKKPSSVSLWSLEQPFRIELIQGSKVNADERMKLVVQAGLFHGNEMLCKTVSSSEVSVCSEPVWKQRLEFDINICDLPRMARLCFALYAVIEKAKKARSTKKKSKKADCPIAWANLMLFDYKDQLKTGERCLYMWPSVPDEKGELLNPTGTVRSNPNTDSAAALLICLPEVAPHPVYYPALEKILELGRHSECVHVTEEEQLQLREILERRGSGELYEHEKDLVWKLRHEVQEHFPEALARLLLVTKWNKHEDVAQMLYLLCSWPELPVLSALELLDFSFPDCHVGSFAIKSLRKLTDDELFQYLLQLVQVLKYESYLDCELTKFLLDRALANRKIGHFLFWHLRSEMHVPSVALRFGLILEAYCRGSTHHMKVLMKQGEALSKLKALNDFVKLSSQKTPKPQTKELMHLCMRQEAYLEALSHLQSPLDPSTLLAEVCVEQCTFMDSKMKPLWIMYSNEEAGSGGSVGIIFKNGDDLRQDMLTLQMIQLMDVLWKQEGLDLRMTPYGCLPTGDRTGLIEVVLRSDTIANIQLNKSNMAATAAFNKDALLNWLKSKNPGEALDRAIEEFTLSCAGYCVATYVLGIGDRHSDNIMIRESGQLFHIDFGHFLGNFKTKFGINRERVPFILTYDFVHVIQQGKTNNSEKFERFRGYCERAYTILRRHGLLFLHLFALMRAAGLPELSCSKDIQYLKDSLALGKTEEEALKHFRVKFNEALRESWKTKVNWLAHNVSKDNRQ

SMILES | IC50 [2] [nM] | Ratio (HeLa [1]) | Ratio (HeLa [3]) | other results
O=c1cc(N2CCOCC2)oc2c(-c3ccc(OCCNCCN4CCOCC4)c4c3sc3ccccc34)cccc12 | 7 | 10.1 | 1.4 | 
C[C@@H]1CN(C(=O)COc2ccc(-c3cccc4c(=O)cc(N5CCOCC5)oc34)c3sc4ccccc4c23)C[C@H](C)O1 | 61 | 1 | 0.9 | 
CCN1CCCC1CNCCC(=O)Nc1ccc(-c2cccc3c(=O)cc(N4CCOCC4)oc23)c2sc3ccccc3c12 (centres undefined) | 49 | 1.7 | 1.2 | 
O=C(CCN1CCOCC1)Nc1ccc(-c2cccc3c(=O)cc(N4CCOCC4)oc23)c2sc3ccccc3c12 | 41 | 6.1 | 2 | 
CC(=O)N1CCN(CCOc2ccc(-c3cccc4c(=O)cc(N5CCOCC5)oc34)c3sc4ccccc4c23)CC1 | 2 |  |  | EC50 [4]: 166 nM; fraction unbound [5]: 0.0049
CN(C)CCN(C)C(=O)COc1ccc(-c2cccc3c(=O)cc(N4CCOCC4)oc23)c2sc3ccccc3c12 | 53 | 2.1 | 1.4 | 
NCCNCCC(=O)Nc1ccc(-c2cccc3c(=O)cc(N4CCOCC4)oc23)c2sc3ccccc3c12 | 22 | 1.4 | 1.2 | 
O=C(CCN(CCO)CCO)Nc1ccc(-c2cccc3c(=O)cc(N4CCOCC4)oc23)c2sc3ccccc3c12 | 26 | 0.8 | 1 | 
O=c1cc(N2CCOCC2)oc2c(-c3ccccc3)cccc12 [LY-294002] |  |  |  | IC50 [6]: > 10000 nM; IC50 [7]: > 10000 nM; IC50 [8]: 2800 nM; IC50 [9]: 220 nM
CC(C)N1CCN(C(=O)COc2ccc(-c3cccc4c(=O)cc(N5CCOCC5)oc34)c3sc4ccccc4c23)CC1 | 16 | 3.1 | 1.3 | 
COc1ccc(CNCCC(=O)Nc2ccc(-c3cccc4c(=O)cc(N5CCOCC5)oc34)c3sc4ccccc4c23)cc1 | 9 | 7.2 | 1.7 | 
O=C(CNCCN1CCOCC1)Nc1ccc(-c2cccc3c(=O)cc(N4CCOCC4)oc23)c2sc3ccccc3c12 | 12 | 4.7 | 1.4 | 
NCC(=O)Nc1ccc(-c2cccc3c(=O)cc(N4CCOCC4)oc23)c2sc3ccccc3c12 | 12 | 9 | 2.5 | 
CN1CCN(C(=O)COc2ccc(-c3cccc4c(=O)cc(N5CCOCC5)oc34)c3sc4ccccc4c23)CC1 | 29 | 1.8 | 1.1 | 
CN1CCCN(CCC(=O)Nc2ccc(-c3cccc4c(=O)cc(N5CCOCC5)oc34)c3sc4ccccc4c23)CC1 | 41 | 2.6 | 1.1 | 
O=C(CN1CCOCC1)Nc1ccc(-c2cccc3c(=O)cc(N4CCOCC4)oc23)c2sc3ccccc3c12 | 11 | 12.8 | 3.9 | 
O=C(CCN1CCCN(CCO)CC1)Nc1ccc(-c2cccc3c(=O)cc(N4CCOCC4)oc23)c2sc3ccccc3c12 | 42 | 1.1 | 1.2 | 
COCCN1CCN(CC(=O)Nc2ccc(-c3cccc4c(=O)cc(N5CCOCC5)oc34)c3sc4ccccc4c23)CC1 | 6 | 7.7 | 2.2 | 
CC(C)N1CCN(CC(=O)Nc2ccc(-c3cccc4c(=O)cc(N5CCOCC5)oc34)c3sc4ccccc4c23)CC1 | 9 | 12.9 | 1.7 | 
O=C(CCN1CCN(c2ncccn2)CC1)Nc1ccc(-c2cccc3c(=O)cc(N4CCOCC4)oc23)c2sc3ccccc3c12 | 18 | 7.1 | 1.6 | 
O=C(CN1CCCNCC1)Nc1ccc(-c2cccc3c(=O)cc(N4CCOCC4)oc23)c2sc3ccccc3c12 | 22 | 1.5 | 1.4 | 

Further lines, with some results ahead:

IC50 [2] [nM] | SMILES | Ratio (HeLa [1]) | Ratio (HeLa [3]) | other results
8 | O=C(CNCc1ccncc1)Nc1ccc(-c2cccc3c(=O)cc(N4CCOCC4)oc23)c2sc3ccccc3c12 | 5.5 | 1.4 | 
11 | CN(CC(N)=O)C(=O)COc1ccc(-c2cccc3c(=O)cc(N4CCOCC4)oc23)c2sc3ccccc3c12 | 1.4 | 0.9 | 
20 | O=c1cc(N2CCOCC2)oc2c(-c3ccc(OCCN4CCCCC4)c4c3sc3ccccc34)cccc12 | 3.5 | 1.4 | 
51 | O=C(CN1CCCCCC1)Nc1ccc(-c2cccc3c(=O)cc(N4CCOCC4)oc23)c2sc3ccccc3c12 | 3.9 | 1.3 | 
2 | O=c1cc(N2CCOCC2)oc2c(-c3ccc(OCCNc4cccnc4)c4c3sc3ccccc34)cccc12 | 1 | 0.9 | 
37 | CC(C)N1CCN(CCC(=O)Nc2ccc(-c3cccc4c(=O)cc(N5CCOCC5)oc34)c3sc4ccccc4c23)CC1 | 3.6 | 1.2 | 
8 | O=C(CNCCO)Nc1ccc(-c2cccc3c(=O)cc(N4CCOCC4)oc23)c2sc3ccccc3c12 | 6.2 | 1.6 | 
10 | C[C@@H]1CN(CCOc2ccc(-c3cccc4c(=O)cc(N5CCOCC5)oc34)c3sc4ccccc4c23)C[C@H](C)O1 | 3.2 | 1.1 | 
43 | CN1CCCC1CCNCC(=O)Nc1ccc(-c2cccc3c(=O)cc(N4CCOCC4)oc23)c2sc3ccccc3c12 (centres undefined) | 2.4 | 1.1 | 
19 | O=C(COc1ccc(-c2cccc3c(=O)cc(N4CCOCC4)oc23)c2sc3ccccc3c12)N1CCCCC1 | 5.1 | 1.4 | 
29 | O=C(CCN1CCN(CCO)CC1)Nc1ccc(-c2cccc3c(=O)cc(N4CCOCC4)oc23)c2sc3ccccc3c12 | 1.2 | 1 | 
29 | O=C(CCN1CCN(CCOCCO)CC1)Nc1ccc(-c2cccc3c(=O)cc(N4CCOCC4)oc23)c2sc3ccccc3c12 | 1 | 1.1 | 
7 | CN1CCN(CCOc2ccc(-c3cccc4c(=O)cc(N5CCOCC5)oc34)c3sc4ccccc4c23)CC1 | 5.1 | 3.1 | 
57 | CN(C)CCN(C)CC(=O)Nc1ccc(-c2cccc3c(=O)cc(N4CCOCC4)oc23)c2sc3ccccc3c12 | 5.7 | 1.1 | 
33 | O=C(CCNCCN1CCCCC1)Nc1ccc(-c2cccc3c(=O)cc(N4CCOCC4)oc23)c2sc3ccccc3c12 | 3.3 | 1 | 
23 | CC(=O)N1CCN(CCC(=O)Nc2ccc(-c3cccc4c(=O)cc(N5CCOCC5)oc34)c3sc4ccccc4c23)CC1 | 1.4 | 0.9 | 
10 | O=C(COc1ccc(-c2cccc3c(=O)cc(N4CCOCC4)oc23)c2sc3ccccc3c12)NCc1ccncc1 | 1.1 | 1 | 
6 | O=C(CN1CCN(CCOCCO)CC1)Nc1ccc(-c2cccc3c(=O)cc(N4CCOCC4)oc23)c2sc3ccccc3c12 | 3.2 | 1.6 | 
61 | O=C(CNCCN1CCCCC1)Nc1ccc(-c2cccc3c(=O)cc(N4CCOCC4)oc23)c2sc3ccccc3c12 | 9.6 | 1.3 | 
13 | O=C(CNCCCN1CCOCC1)Nc1ccc(-c2cccc3c(=O)cc(N4CCOCC4)oc23)c2sc3ccccc3c12 | 7.4 | 2 | 

— ChEMBL document CHEMBL2417539, “1-substituted (Dibenzo[b,d]thiophen-4-yl)-2-morpholino-4H-chromen-4-ones endowed with dual DNA-PK/PI3-K inhibitory activity” (J Med Chem, 2013)
